These results are taken from publication PMC8355823 (Toxicology Reports, 2021).

The test system of data set [1] is ES-D3 embryoid bodies. The data set is described as follows: Embryoid body. In kind it is cell-based, murine. The settings on record: Mus musculus, read-out: EB area (EC50); day 7. In outline: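 Differentiation run without LIF. Hanging drops kept 3 days, then EBs moved to exposure medium for 2 days, then placed singly in 24-well plates with exposure medium. On differentiation day 7, each EB was imaged by bright field at 4x and its border traced to give area. Mean area of 24 EBs per condition was used. EC50 taken from an exponential concentration-response fit with 90% BMCL-BMCU.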

In data set [2] the test system is ES-D3 embryoid bodies. Briefly: Total protein measurements of EBs. In kind it is cell-based, murine. The settings on record: Mus musculus, 168 h, read-out: Protein level (EC50); day 7. An outline of the steps:
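Differentiation run without LIF. Hanging drops kept 3 days, then exposure to test compound during EB culture. On differentiation day 7, 24 EBs per condition were pooled, dissociated at 37 °C for 3 min, washed in PBS and permeabilised in 1% Triton X-100 for 5 min. Protein measured by Micro BCA in triplicate. EC50 taken from an exponential concentration-response fit with 90% BMCL-BMCU.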

For a further data set, the system named is rats. Conditions: cited from earlier work.
The next data set deals with ES-D3 cells. The data set is described as follows: Cell viability assay. The settings on record: Mus musculus, 120 h, read-out: Viability (IC50). In kind it is cell-based, murine. An outline of the steps:
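ES-D3 cells plated at 500/well in LIF-containing medium and settled 2 h at 37 °C, 5% CO2. Exposed in six replicates to test compound, 0.25% DMSO vehicle, or penicillin G and 5-fluorouracil controls. Medium renewed at the same final concentrations after 3 days, then 2 more days. CellTiter-Blue added for 2 h; fluorescence read at 544/590 nm and expressed as % of DMSO. n = 3 experiments. IC50 taken from an exponential concentration-response fit with 90% BMCL-BMCU.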

The test system of the next data set is zebrafish. Conditions: cited from earlier work.
The next data set deals with rabbits. The settings on record: cited from earlier work.
Data set [3] relates to ES-D3 embryoid bodies. The data set is described as follows: Gene expression analysis. The data set is classed as cell-based, murine. The settings on record: after 24 h exposure, day 4. An outline of the steps: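 EBs differentiated to day 4 with 24 h exposure to test compound or 0.25% DMSO. 7–8 EB samples from two independent experiments. RNA isolated with a DNase step; quality accepted at 260/280 of 1.9–2.2 and RIN >8.2. TaqMan real-time PCR: 95 °C for 20 s, then 40 cycles of 95 °C 3 s and 60 °C 30 s. Values by ΔΔCt against mean Hprt1/Gusb/Polr2a. One-way ANOVA with Sidak test (p < 0.05) versus control.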

Each structure is given as a SMILES string. Read-outs that look alike come from different tables or passages of the source.

As for `CCOP(=S)(OCC)Oc1nc(Cl)c(Cl)cc1Cl` [Chlorpyrifos], the EC50 (usually the concentration at which the effect is half-maximal) in the data set on ES-D3 embryoid bodies [1] worked out at 139 µM. For the same molecule, the EC50 with ES-D3 embryoid bodies [2] came out at 92 µM. In addition, in the data set with rats (exposure of pregnant rats), the “Degenerated neurons in the cerebellum of the offspring” value is recorded as “increased degenerated neurons” and the “Numbers of Purkinje cells in the offspring” value was “reduced numbers of Purkinje cells”. In addition, the Psychobiological development result with rats (neonatal rats, dams exposed to 1 mg/kg per os) is “delay in psychobiological development”. For the same molecule, in the data set on rats (neonatal rats), the “Acetylcholine esterase (AChE)” value is “reductions” and the Muscarinic receptors result is reported as “dose-dependent decrease”. In addition, the Malformations result in the data set with rats (rats, maternally toxic doses of 25 mg/kg per day) is “multiple malformations”. The IC50 (in general, the concentration that inhibits the measured activity by half) with ES-D3 cells stood at 85.7 µM. Moreover, the Cardiac-related developmental defects result in the data set with zebrafish (zebrafish) is on record as “pericardial oedema”.

For the molecule `CCOC(=O)CC(SP(=S)(OC)OC)C(=O)OCC` (stereo not shown) [Malathion, malathion], the EC50 was determined as 72 µM in the data set with ES-D3 embryoid bodies [1] and 80.2 µM in the data set with ES-D3 embryoid bodies [2]. For the same molecule, the Fetotoxicity and teratogenicity entry in the data set with rabbits is on record as “neither fetotoxic nor teratogenic”. In the data set with ES-D3 cells, the IC50 was determined as 49.4 µM. Moreover, in the data set on zebrafish (zebrafish), the Cardiac-related developmental defects entry was “bradycardia and a reduced heart rate”.

For the molecule `O=P(Oc1ccccc1)(Oc1ccccc1)Oc1ccccc1` [Triphenyl phosphate, triphenyl phosphate], the concentration giving a half-maximal response (EC50) was 120 µM in the data set on ES-D3 embryoid bodies [1] and 108 µM in the data set on ES-D3 embryoid bodies [2]. The “Myh6 gene expression (late cardiomyocyte differentiation marker)” value in the data set with ES-D3 embryoid bodies [3] is recorded as “not expressed yet”. In addition, in the data set with rats (rats), the Fetotoxicity and teratogenicity entry was “neither fetotoxic nor teratogenic”. Further, the IC50 in the data set on ES-D3 cells amounted to 61.4 µM. Besides, the Cardiac-related developmental defects entry in the data set on zebrafish (zebrafish model) was “impaired cardiac looping and function”. For the same molecule, the Cardiac effects result in the data set with zebrafish (zebrafish) is “impairments in cardiac looping and function defects”.
